Bioassay records (PubChem BioAssay)
This is a sample that favours compounds with a hit; in the whole collection about 4.9% have one here.
NPY-Y1 antag = NPY-Y1 (human) receptor antagonism; P25929; AID 1040; inhibition, % at 3.6 µM; hit rate 1% among 200,000; HEK293-CNG Y1 cells, membrane potential fluorescence; NPY at EC95, then isoproterenol;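 active means inhibition above the campaign mean inhibition of all tested compounds plus 3 SD, cut at about 20% in these data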;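 further: 0% = DMSO wells given NPY plus isoproterenol and 100% = isoproterenol alone without NPY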
Target sequence (P25929 whole entry, looked up): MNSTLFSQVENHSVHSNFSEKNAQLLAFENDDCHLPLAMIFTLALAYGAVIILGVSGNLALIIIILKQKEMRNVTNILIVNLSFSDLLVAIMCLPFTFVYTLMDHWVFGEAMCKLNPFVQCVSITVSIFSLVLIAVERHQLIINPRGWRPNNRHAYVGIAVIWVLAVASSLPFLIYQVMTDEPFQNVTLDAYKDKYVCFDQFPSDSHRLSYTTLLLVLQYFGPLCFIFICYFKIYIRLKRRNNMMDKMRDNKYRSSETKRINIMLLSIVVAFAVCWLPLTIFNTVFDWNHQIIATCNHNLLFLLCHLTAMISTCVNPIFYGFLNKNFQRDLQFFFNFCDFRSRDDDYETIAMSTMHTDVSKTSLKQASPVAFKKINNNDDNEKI
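System: HEK293 cells with Y1 receptor plus CNG channel / Probe or stimulus: NPY 25 nM then isoproterenol 1 µM plus Ro 20-1724 25 µM / Compound: one concentration, 3.6 µM, in 0.4% DMSO / Schedule: compound incubation 1 h at room temperature, readout 45 min post-stimulation / Measured by: membrane potential fluorescence / Read-out: % inhibition of NPY effect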
NPY-Y2 antag = antagonists of human neuropeptide Y receptor Y2; hit rate 0.99% among 140,000; inhibition, % at 2.7 µM; P49146; NPY-Y2 expressing cells, antagonist mode; in the data active means inhibition above about 17%;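 further: 0% = vehicle with agonist challenge and 100% = reference antagonist with challenge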
NPY-Y1 PAM-ag = human NPY-Y1 potentiation or agonism, primary screen; P25929; NPY-Y1 expressing cells, potentiator/agonist activation; activation, % at 3.6 µM; hit rate 0.37% among 220,000; AID 1304; in the data active means activation above about 33%, passing the limit was not always enough;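 further: cells stimulated with NPY at EC10 then isoproterenol at EC100; 0% = low agonist plus stimulus and 100% = saturating agonist plus stimulus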
NPY-Y2 PAM-ag = potentiators or agonists of human neuropeptide Y receptor Y2; hit rate 0.45% among 220,000; activation, % at 3.6 µM; AID 1359; cells expressing NPY-Y2, potentiator/agonist read-out; in the data active means activation above about 27%;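 further: cells stimulated with NPY near EC25 plus isoproterenol at EC100; 0% = vehicle plus submaximal agonist and 100% = vehicle plus saturating agonist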
WT yeast gro inh = growth inhibition of WT yeast, mitochondrial fusion screen; mitochondrial fusion phenotypic screen, WT strain; inhibition, % at 10 µM; hit rate 2.1% among 190,000; in the data active means inhibition above about 58%; tested in S. cerevisiae
RAM inhibit = inhibitors of the yeast RAM network; S. cerevisiae dse1pr::URA3 reporter, 5-FOA growth OD615, 2 d; analog-sensitive cbk1-as2 kinase mutant strain; inhibition, % at 50 µM; hit rate 1.8% among 190,000; AID 868;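 active means inhibition above a set limit, 3 SD over mean compound inhibition, cut at about 8.4% in these data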;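 further: 0% = DMSO-only wells with no growth and 100% = 10 µM 1-NA-PP1 full growth; inhibition rescues growth on 5-FOA so higher OD means more RAM inhibition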
RAM 5-FOA = restores 5-FOA growth of efflux-deficient yeast; AID 1305; shares compounds with RAM inhibit; max inhibition, %; S. cerevisiae efflux-deficient reporter strain, 5-FOA growth OD615, 2 days; 1,200 tested, under 10 active; call rule not given here;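 further: plate controls were vehicle for no effect and reference inhibitor for full effect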
* = called active by the depositor; nt = no result shown.

SMILES	NPY-Y1 antag	NPY-Y2 antag	NPY-Y1 PAM-ag	NPY-Y2 PAM-ag	WT yeast gro inh	RAM inhibit	RAM 5-FOA
CON/C=C(\C=Nc1ccc(C(F)(F)F)cc1)c1ncc(C(F)(F)F)cc1Cl	5	1	9	14	3	13*	2
Cc1cccc(CSCCNC(=O)c2ccc(N(C)S(=O)(=O)c3ccccc3)cc2)c1	14	12	-46	-33	26	18*	5
COc1ccc(S(=O)(=O)N(CC(=O)NC(C)C)Cc2ccccc2)cc1	0	4	6	1	10	1	nt
CCCCOc1ccc(S(=O)(=O)Nc2cc(OC)ccc2OC)cc1	2	6	6	-22	24	11*	2
COc1ccc(C(=O)CSc2nc(C(C)(C)C)nc3ccccc23)cc1	-2	nt	-14	-7	41	13*	2
O=C(N1CCCCC1)N1CCN(C(=O)N(c2ccccc2)c2ccccc2)CC1	0	2	-15	-3	5	0	nt
O=C(CCC1CCCCC1)Nc1ccccc1-c1ccccc1	1	2	-30	-15	-5	25*	5
Cc1ccc(-n2c(O)c(/C=N/c3ncn[nH]3)c3ccccc3c2=O)cc1	-3	nt	32	-3	-6	12*	2
CCO[C@@H]1OC(C(=O)O)=C[C@H](c2csc3ccccc23)[C@H]1CCCO	-4	nt	-10	-10	-2	1	nt
CC(C)c1ccc(CNC(=O)CSCC(=O)Nc2ccc3ccccc3c2)cc1	-2	0	-6	11	10	13*	1
CC1=C(C)CC2C(=O)N(Cc3ccccc3)C(=O)C2C1 (configuration not stated)	1	4	-5	-3	-7	0	nt
CC(C)C[C@H](NC(=O)c1nc[nH]c1C(=O)NC1CCN(C(=O)OC(C)(C)C)CC1)C(=O)OC(C)(C)C	0	nt	-5	-7	47	1	nt
COc1cccc(N/C(SCc2ccccc2C)=C(/C#N)C(=O)NCc2cccs2)c1	2	6	-45	-11	10	20*	4
N#C/C(=C\Nc1ccccc1SC(F)(F)F)c1nc(-c2ccccc2)cs1	-3	6	-11	-11	-27	12*	3
COCCOC(=O)c1c(C)oc2ccc(OC(=O)c3c(OC)cccc3OC)cc12	-1	7	-6	12	43	12*	1
Cc1ccccc1NC(=S)NCCC(c1ccccc1)c1ccccc1	2	3	-9	-12	79*	12*	3
COc1cc(/C=N/Nc2ccc(Cl)cc2)ccc1OC(=O)c1cccs1	-4	2	-22	-2	54	12*	3
S=c1nc(-c2ccccc2)oc2c1CCCC2	2	2	13	8	12	-2	nt
CSc1nc(Cl)c(Cc2ccc(OC(C)C)cc2)c(N2CCOCC2)n1	12	4	-32	-6	4	12*	2
CCOc1ccccc1C(=O)Nc1ccccc1C(N)=O	0	3	-27	-19	-3	0	nt
Cn1c(=O)c(/C=C/c2ccc(F)cc2)nc2ccccc21	10	nt	-11	6	29	14*	5
CCOC(=O)c1cnn(-c2nc(-c3ccc(C)cc3)cs2)c1C(F)(F)F	14	1	8	-3	50	12*	3
COc1cc(COCC(O)CN2CCOCC2)cc(OC)c1OC (configuration not stated)	-3	2	9	1	-4	0	nt
CN(C(=S)Nc1ccc(Oc2ccccc2)cc1)c1ccc(O)cc1	-3	1	3	1	49	14*	1
Cc1ccc(CN(C(=O)Cc2cccs2)C(C(=O)NC2CCCC2)c2ccncc2)cc1 (configuration not stated)	7	3	-1	-9	1	0	nt
SMILES	NPY-Y1 antag	NPY-Y2 antag	NPY-Y1 PAM-ag	NPY-Y2 PAM-ag	WT yeast gro inh	RAM inhibit	RAM 5-FOA
CC1(C)CC[C@]2(C(=O)O)CC[C@]3(C)C(=CCC4[C@@]5(C)CC[C@H](O)C(C)(C)C5CC[C@]43C)C2C1 (some centres not stated)	-2	1	-8	4	0	2	nt
CC(=O)/C(=N/Nc1ccc(Br)cc1)N1CCCc2ccccc21	nt	nt	3	-3	nt	nt	nt
N#C/C(=C\C1=C(N2CCOCC2)C(=C/c2cccc([N+](=O)[O-])c2)/CC1)C(=O)Nc1ccccc1F	0	0	-17	-16	13	11*	3
Cc1ccc(N/N=C/c2c(C)c(C#N)c(=O)n(C)c2O)cc1C	-1	nt	3	9	27	13*	2
CCOC(=O)/C(=C/c1ccc(N2CCC(c3ccccc3)=N2)cc1)C(C)=O	-4	2	-7	-17	78*	20*	2
CCCc1ccc(/C=C2\C(=O)c3ccccc3C(O)=C2C(=O)OCC)cc1	5	2	-19	-6	59*	12*	4
Cc1cc(C)c(C(=O)CC2(O)C(=O)Nc3ccccc32)cc1C (configuration not stated)	-2	1	-11	1	-4	0	nt
CC(C)Cn1cc(C(=O)N2CCOCC2)c2c3ccccc3n(C)c2c1=O	0	4	-11	-7	4	1	nt
CCCCC(=O)O[C@H]1CC[C@H]2[C@@H]3CCc4cc(O)ccc4[C@H]3CC[C@]12C	5	7	-8	3	91*	14*	7
S=C(NCCC(c1ccccc1)c1ccccc1)Nc1cccc(Cl)c1	-3	4	-22	-4	80*	14*	5
C1CCN=C(NC23CC4CC(CC(C4)C2)C3)CC1	-1	1	-2	12	-10	1	nt
CCOc1c2ccc(C(=O)NCc3ccco3)cc2nn1CCOC	1	1	11	-7	-5	0	nt
CC(=O)Nc1ccc2nc(-c3ccc(Br)o3)[nH]c2c1	7	2	-12	4	2	0	nt
Cc1nc2sc3c(c2c(=O)n1/N=C/c1cccnc1)CCCC3	-6	nt	-2	-9	-13	3	nt
Cc1ccc(CS/C(Nc2ccccc2C)=C(\C#N)C(=O)NCc2ccco2)c(C)c1	17	4	-4	-12	33	13*	6
O=C(COC(=O)c1ccc(NS(=O)(=O)c2ccc(Br)s2)cc1)NC1CCCC1	2	nt	3	-3	-3	7	nt
COCC(=O)Nc1ccccc1-c1ccccc1	-2	nt	4	-8	5	1	nt
Cc1cc(Br)ccc1SCC(=O)OCC(=O)NC1CCCC1	6	nt	-38	-18	4	17*	2
CCC(C)(C)c1ccc(OCCCC[n+]2cccc(C)c2C)c(C(C)(C)CC)c1	nt	nt	-49	-51	nt	nt	nt
COc1ccc(/C=C/C(=O)c2c(O)c(OC)c3occc3c2OC)cc1	8	nt	-16	-3	13	12*	3
